Screening results deposited in PubChem BioAssay by several laboratories.
Most compounds without a hit are left out; they make up all but 2.5% or so of the library.
ROCK2 inh – ROCK2 (human) kinase inhibition; 0.35% of 60,000 active; O75116; inhibition, % at 6 µM; purified ROCK2, Kinase-Glo ATP depletion luminescence;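 active means inhibition above the screen-wide mean inhibition plus 3 SD, cut at about 18% in these data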;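 further: plate controls were DMSO wells for no effect and Y-27632 control wells after no-enzyme background subtraction for full effect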
PKA inh – blocks human protein kinase A activity; inhibition, % at 6 µM; AID 524; PKA Kemptide phosphorylation, Kinase-Glo ATP luminescence; P17612; 0.1% of 65,000 active;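 active means inhibition above the screen-wide mean inhibition plus 3 SD, cut at about 21% in these data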
SF-1 act – activators of human nuclear receptor SF-1; Q13285; CHO-K1 Gal4-SF-1 LBD luciferase reporter; % increase over DMSO SF-1-specific signal; activation, % at 10 µM; 1.9% of 65,000 active; AID 522;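 active means activation above the mean activation of all tested compounds plus 3 SD, cut at about 50% in these data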
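Assay system – CHO-K1 cells with Gal4–hSF-1 LBD chimera plus Gal4-driven luciferase · Quantity – 4,000 cells per well · Times – compound added 1 h post-seeding, 20 h exposure at 37 °C, 5% CO2 · Measured by – luciferase light emission · Benchmarks – DMSO and mock-transfected background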
RORA act – RORA (human) activation; 1.5% of 65,000 active; activation, % at 10 µM; CHO-K1 Gal4-RORA LBD luciferase reporter, luminescence; percent increase over mock-subtracted basal signal; P35398;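 active means activation above the mean of all tested compounds plus 3 SD, cut at about 49% in these data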;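 further: 0% = DMSO-treated RORA cells and 100% = added signal equal to DMSO minus mock-transfected cells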
MT1-MMP txn act – MT1-MMP promoter transcription activation; 0.16% of 86,000 active; HT1080 MT1-MMP promoter luciferase reporter, luminescence, overnight; stronger effect = higher value; AID 750; activation factor at 10 µM;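 active means activation factor of at least 2 for MT1-MMP transcription at 10 µM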
JNK3 inh – blocks human JNK3 kinase activity | purified JNK3 kinase activity, HTS | inhibition, % at 8 µM | 0.61% of 60,000 active | AID 746; in the data active means inhibition above about 17%;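 further: 0% = DMSO and 100% = reference inhibitor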
Target sequence (P53779 whole entry, looked up): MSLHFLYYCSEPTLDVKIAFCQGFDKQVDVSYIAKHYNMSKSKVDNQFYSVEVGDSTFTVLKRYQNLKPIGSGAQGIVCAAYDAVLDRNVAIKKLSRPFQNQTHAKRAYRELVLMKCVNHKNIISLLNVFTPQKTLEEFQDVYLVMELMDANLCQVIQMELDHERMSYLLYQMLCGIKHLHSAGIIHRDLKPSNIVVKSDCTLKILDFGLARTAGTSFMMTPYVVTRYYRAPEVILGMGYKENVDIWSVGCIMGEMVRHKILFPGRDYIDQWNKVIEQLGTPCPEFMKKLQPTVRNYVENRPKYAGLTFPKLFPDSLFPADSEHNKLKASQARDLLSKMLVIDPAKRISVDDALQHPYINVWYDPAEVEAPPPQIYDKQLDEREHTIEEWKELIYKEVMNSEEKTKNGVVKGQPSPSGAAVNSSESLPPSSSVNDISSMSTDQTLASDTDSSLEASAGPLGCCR
The depositor's hits bear a star; · = no result shown.

SMILES	ROCK2 inh	PKA inh	SF-1 act	RORA act	MT1-MMP txn act	JNK3 inh
c1ccc(-c2cc(N3CCCCCC3)n[nH]2)cc1	2	5	42	70*	1.6	-10
CC(C)(C)c1ccc(OCc2nc(-c3ccccn3)no2)c(Br)c1	1	-1	71*	67*	0.9	1
Cc1csc(NC(=O)c2cc3c(s2)CCCCC3)n1	·	·	·	·	0.6	·
CC1CCC(NC(=O)Cn2ncc3ccccc32)CC1 (stereo not given)	2	2	52*	34	1.6	1
CC(=O)c1cnc2cc(-c3ccccc3)nn2c1C	6	9	50*	28	1.1	-7
CC(C)C(=O)Nc1cccc(NC(=O)c2cc3ccccc3o2)c1	-3	-3	35	12	1.2	0
COC(=O)c1ccccc1NC(=O)c1cc(C2CC2)on1	2	6	13	-8	1.3	4
Cc1cc(C(=O)CSc2nnnn2C)c(C)n1-c1ccc2c(c1)OCCO2	2	0	54*	36	1.6	-6
COC(=O)c1c(NC(=O)CC2SCC(C(=O)OC)NC2=O)sc2c1CCCC2 (stereo not given)	-2	3	0	52*	1	5
CCOC(=O)c1[nH]c(C)c(C(=O)OCC)c1C	7	9	34	24	1.2	3
CCCCCCCC(=O)N/N=C(\C)c1cccnc1	·	·	·	·	1.3	·
COc1ccccc1CNC(=O)c1ccccc1N(C)S(C)(=O)=O	·	·	·	·	0.9	·
O=C(NC1CCCCC1)C(c1ccc(F)cc1)N(Cc1ccc2c(c1)OCO2)C(=O)c1cnsn1 (stereo not given)	·	·	·	·	1	·
Cc1c(Cl)cccc1N1C(=O)c2ccccc2C1=O	6	8	11	-2	1.1	1
c1ccc(-n2ncc3c(NC4CCCCCC4)ncnc32)cc1	-4	-10	91*	77*	1.4	8
C#CCn1c(=NC(=O)CSCC(=O)N2CCOCC2)sc2ccccc21	·	0	0	-20	1.1	·
O=C(Nc1ccc(O)cc1)c1cc2n(n1)C(C(F)(F)F)CC(c1ccco1)N2 (stereo not given)	8	4	40	23	0.9	1
O=C(Nc1ccon1)c1cc2c(s1)CCCCCC2	2	4	82*	45	1.5	3
c1ccc(CC2CCN(Cc3nc(-c4ccccc4)no3)CC2)cc1	-3	1	6	-11	1.2	-1
O=C(Nc1ccccc1)c1cc2ccccc2o1	·	·	·	·	0.6	·
COC(=O)c1c(NC(=O)CCCC(=O)O)sc2c1CCC2	·	·	·	·	2.1*	·
O=C(c1cc2c(=O)n3ccccc3nc2s1)N1CCOCC1	1	0	60*	24	1.5	2
O=C(CCNS(=O)(=O)c1cccs1)N1CCCCCC1	2	6	60*	32	1.7	4
CCC1=C2CC[C@H]3C(=O)N(c4ccccc4)C(=O)[C@H]3[C@H]2[C@@]2(Cc3ccccc3)C(=NCCOC)OC(=O)N2C1=O	·	·	·	·	1.2	·
CC(=O)Nc1cccc(NC(=O)CSc2nnnn2Cc2ccccc2)c1	2	6	15	7	1.2	-1
SMILES	ROCK2 inh	PKA inh	SF-1 act	RORA act	MT1-MMP txn act	JNK3 inh
Cc1onc(-c2ccccc2)c1C(=O)Nc1sc2c(c1C#N)CCC2	3	10	24	16	1.1	-4
COc1ccc(S(=O)(=O)Cc2ccc(C(=O)N3CCN(c4cccc(C)c4)C(C)C3)o2)cc1 (stereo not given)	4	-1	28	55*	0.5	-1
CCCCc1noc2c1/C(=N\O)CC(c1ccccc1)C2 (stereo not given)	-6	-8	32	72*	1.3	4
O=C(Cc1ccccc1)Nc1nc(-c2cccs2)cs1	12	0	44	67*	1.2	3
CCc1nnc(NC(=O)c2ccc(COc3ccccc3)o2)s1	-5	-3	0	12	1	1
CCOC(=O)CC(=O)CSc1nc(-c2cccnc2)ccc1C#N	5	8	27	22	1.1	-1
COCc1cc(C)nc(SCC(=O)Nc2cc3c(cc2C#N)OCO3)c1C#N	6	12	-4	6	1.2	22*
CCOC(=O)c1cc2c(=O)n3cccc(C)c3nc2n(CCc2ccccc2)c1=N	0	2	1	-3	1	0
CC1CC(C)CN(C(=O)c2ccc3c(c2NCCO)C(=O)c2ccccc2C3=O)C1 (stereo not given)	·	·	·	·	1	·
Cn1c(C(=O)NCC2CCCO2)cc2oc3ccccc3c21 (stereo not given)	1	8	50*	59*	1.3	2
CCc1nnc(NC(=O)c2cc3c(s2)CCCCC3)s1	·	1	74*	34	0.9	·
CC(C)c1cccc2nc3c(c(C(C)(C)C)c12)Cn1c-3cccc1=O	·	·	·	·	1.1	·
COc1ccc(NC2=Nc3ccccc3CC2)cc1	-2	4	58*	63*	1.2	7
COc1ccc(NC(=O)CSc2nnc(C3CC3)n2-c2ccccc2)cc1	·	·	·	·	1	·
COC(=O)c1ccc(CSc2ccc3nnc(-c4ccc(OC)c(OC)c4)n3n2)o1	-1	-3	38	-2	0.9	-11
O=C(Cn1c(=O)n(Cc2ccco2)c(=O)c2cc(Cl)ccc21)NCC1CCCO1 (stereo not given)	4	1	2	-6	1	3
O=C1CCn2nc(-c3ccc(Cl)cc3)cc2N1	2	-5	31	61*	1.5	3
CCOC(=O)N1CCN(C(=O)c2ccccc2CCc2ccccc2)CC1	6	7	-3	-6	1.1	-2
c1ccc2c(c1)NC1(CCCCC1)n1c-2nc2ccccc21	0	1	31	53*	1.4	-3
CCOC(=O)c1c(C)[nH]sc1=S	-4	-5	-5	-8	1	19*
Cc1c(C2Nc3ccccc3NC3=C2C(=O)CC(C)(C)C3)cnn1C (stereo not given)	1	-2	-6	9	1.3	-4
Cc1ccc2c(c1)CC1(CN2C)C(=O)OC2(CCCCC2)OC1=O	-1	-1	-12	3	1.2	31*
COC(=O)c1ccc(C(NC(=O)OCc2ccccc2)/C(=C/[C@@H](C)C(=O)NCc2ccc(S(C)(=O)=O)cc2)C(F)(F)F)cc1 (stereo not given in full)	·	·	·	·	1.1	·
CC1(C)CC(=O)C2=C(C1)Nc1ccccc1N=C2	-11	1	58*	42	1.5	0
COc1c(O)c(O)cc2c1oc1c3ccccc3oc(=O)c21	·	·	·	·	1.1	·
O=C(COc1cccc2cccnc12)Nc1nccs1	6	8	48	75*	1.3	1
COCCCN(C(C)=O)c1nc(-c2ccc(OC)cc2)cs1	6	6	98*	84*	1.5	7
Cc1nc2sc(-c3ccccc3)cc2c(=O)[nH]1	·	·	·	·	0.5	·
